Legend:
Mus musculus [1] = organism: Mus musculus; test: Ability to antagonize uterine weight gain in immature mice, at a dose of 150 ug; Activity is expressed as anti-uterotrophic % reduction; type: functional; parameters: scale not given: the % may be the effect or the level left
Procedure, shortened: (§1)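 Immature (17-19 days, 8-10 g) female Swiss-Webster mice, groups of six. Daily sc injections in the nape for 3 consecutive days. Estradiol in sesame oil (0.1 µg/mL, 0.1 mL; total 0.03 µg) plus 0.05 mL test compound in isopropyl myristate, given at separate sites. Vehicle and estradiol-only controls. Uteri cleaned, blotted and weighed 24 h after the last dose. % reduction of the estradiol-induced weight gain.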

Mus musculus [2] = organism: Mus musculus; test: Ability to antagonize uterine weight gain in immature mice, at a dose of 30 ug; Activity is expressed as anti-uterotrophic % reduction; type: functional; parameters: scale not given: the % may be the effect or the level left; procedure, shortened: as §1
[3] = biological target: T1, Estrogen receptor (Mus musculus) (UniProt O08537+P19785); test: Antagonism of estradiol induced uterine weight gain in immature mice at 750 ug; Activity is expressed as anti-uterotrophic % reduction; type: functional; parameters: scale not given: the % may be the effect or the level left; procedure, shortened: as §1
Mus musculus [4] = organism: Mus musculus; test: Ability to antagonize uterine weight gain in immature mice, at a dose of 750 ug; Activity is expressed as anti-uterotrophic % reduction; type: functional; parameters: scale not given: the % may be the effect or the level left; procedure, shortened: as §1
[5] = biological target: Estrogen receptor (Homo sapiens) (UniProt Q92731+P03372); test: Antiproliferative activity against estrogen receptor positive MCF-7 human breast cancer cell line at 10e-9 M; type: functional, cell-based; details: MCF7
Procedure, shortened: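 MCF-7 cells in phenol-red-free RPMI 1640 with 5% calf serum, 2 mM L-glutamine and antibiotics, 37 °C, 5% CO2. Plated at 7.5 × 10⁴ cells/well, then allowed to attach for 2 days. Compound in 11:9 PEG 400–EtOH (final vehicle 0.1%) added on alternate days. Viable cells counted on day 4 by trypan blue exclusion, triplicate. % inhibition versus vehicle control.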

[6] = biological target: T1, Estrogen receptor (Mus musculus); test: Antagonism of estradiol induced uterine weight gain in immature mice at 150 ug.(p<0.01); type: functional; parameters: scale not given: the % may be the effect or the level left; procedure, shortened: as §1
[7] = biological target: Estrogen receptor (Rattus norvegicus) (UniProt P06211+Q62986); test: Relative binding affinity for estrogen receptor in rat uterine cytosol by displacement of [3H]-estradiol; details: Uterus
Procedure, shortened: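 Uterine cytosol from immature Sprague-Dawley rats (17-19 days) primed with estradiol (0.53 µg sc daily ×3). Competitive displacement of [3H]estradiol, with free ligand removed by dextran-coated charcoal. Parallel incubations with 4 × 10⁻⁶ diethylstilbestrol define nonspecific binding, which is subtracted. RBA relative to estradiol = 100%, by Bliss method, duplicates.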

[8] = biological target: T1, Estrogen receptor (Mus musculus); test: Antagonism of estradiol induced uterine weight gain in immature mice at 4 ug; Activity is expressed as anti-uterotrophic % reduction; type: functional; parameters: scale not given: the % may be the effect or the level left; procedure, shortened: as §1
[9] = biological target: T1, Estrogen receptor (Mus musculus); test: Antagonism of estradiol induced uterine weight gain in immature mice at 10 ug; Activity is expressed as anti-uterotrophic % reduction; type: functional; parameters: scale not given: the % may be the effect or the level left; procedure, shortened: as §1
[10] = biological target: T1, Estrogen receptor (Mus musculus); test: Antagonism of estradiol induced uterine weight gain in immature mice at 30 ug.; type: functional; parameters: scale not given: the % may be the effect or the level left; procedure, shortened: as §1
[11] = biological target: T1, Estrogen receptor (Mus musculus); test: Antagonism of estradiol induced uterine weight gain in immature mice at 800 ug; Activity is expressed as anti-uterotrophic % reduction; type: functional; parameters: scale not given: the % may be the effect or the level left; procedure, shortened: as §1
[12] = biological target: T1, Estrogen receptor (Mus musculus); test: Antagonism of estradiol induced uterine weight gain in immature mice at 200 ug; Activity is expressed as anti-uterotrophic % reduction; type: functional; parameters: scale not given: the % may be the effect or the level left; procedure, shortened: as §1
[13] = biological target: T1, Estrogen receptor (Mus musculus); test: Antagonism of estradiol induced uterine weight gain in immature mice at 400 ug; Activity is expressed as anti-uterotrophic % reduction; type: functional; parameters: scale not given: the % may be the effect or the level left; procedure, shortened: as §1

T1 sequence (O08537 whole entry, looked up): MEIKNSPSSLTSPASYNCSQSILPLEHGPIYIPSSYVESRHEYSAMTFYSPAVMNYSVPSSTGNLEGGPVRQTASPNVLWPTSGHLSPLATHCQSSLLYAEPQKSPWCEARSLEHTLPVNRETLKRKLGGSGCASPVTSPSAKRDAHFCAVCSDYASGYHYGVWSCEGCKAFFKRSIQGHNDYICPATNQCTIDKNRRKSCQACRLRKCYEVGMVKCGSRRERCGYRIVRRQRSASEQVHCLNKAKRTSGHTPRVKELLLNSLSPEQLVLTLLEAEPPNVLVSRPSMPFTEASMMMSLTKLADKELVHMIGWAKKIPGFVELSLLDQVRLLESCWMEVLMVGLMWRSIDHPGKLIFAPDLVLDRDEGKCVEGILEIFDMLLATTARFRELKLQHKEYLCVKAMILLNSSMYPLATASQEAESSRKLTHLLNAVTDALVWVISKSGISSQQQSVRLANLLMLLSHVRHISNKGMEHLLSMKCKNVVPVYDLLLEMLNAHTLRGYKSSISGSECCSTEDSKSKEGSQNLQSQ
T1 sequence (P19785 whole entry, looked up): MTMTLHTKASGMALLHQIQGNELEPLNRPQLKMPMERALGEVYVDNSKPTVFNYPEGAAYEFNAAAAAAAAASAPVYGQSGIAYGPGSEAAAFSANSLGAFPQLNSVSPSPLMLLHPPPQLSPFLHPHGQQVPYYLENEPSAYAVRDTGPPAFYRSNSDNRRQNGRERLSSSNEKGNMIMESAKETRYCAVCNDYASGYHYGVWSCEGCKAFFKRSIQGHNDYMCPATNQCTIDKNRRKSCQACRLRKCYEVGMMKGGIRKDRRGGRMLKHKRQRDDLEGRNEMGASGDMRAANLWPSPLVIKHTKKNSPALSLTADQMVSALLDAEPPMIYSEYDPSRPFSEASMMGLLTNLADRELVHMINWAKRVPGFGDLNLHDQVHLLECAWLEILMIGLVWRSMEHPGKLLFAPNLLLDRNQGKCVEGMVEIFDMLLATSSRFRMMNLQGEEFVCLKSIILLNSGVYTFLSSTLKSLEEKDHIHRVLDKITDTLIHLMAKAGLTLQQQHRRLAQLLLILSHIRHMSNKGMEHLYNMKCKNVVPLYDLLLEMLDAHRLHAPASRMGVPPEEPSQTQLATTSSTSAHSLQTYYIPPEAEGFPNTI

Row | Structure (SMILES) | Activity (Mus musculus [1]) [%] | Activity (Mus musculus [2]) [%] | Activity (Mus musculus [4]) [%] | other results
1 | CCN(CC)CCOc1ccc(C(O)(Cc2ccc(OC)cc2)c2ccccc2)cc1 (configuration not stated) | 30 | 1 | – | Activity [3]: 82%
2 | COc1ccc(C2(c3ccc(O)cc3)C(c3ccccc3)C2(Cl)Cl)cc1 (stereo in doubt; 6b) | -7 | 15 | 41 | –
3 | CC/C(=C(\c1ccccc1)c1ccc(OCCN(C)C)cc1)c1ccccc1 [TAMOXIFEN] | 0 | 4 | -12 | –
4 | COc1ccc(C2(c3ccc(OCc4ccccc4)cc3)C(c3ccccc3)C2(Cl)Cl)cc1 (configuration not stated) | – | 37 | 22 | inhibition [5]: 31.3%; Activity [6]: 47%
5 | ClC1(Cl)C(c2ccccc2)C1(c1ccccc1)c1ccccc1 (configuration not stated) | 3 | 11 | 13 | RBA [7]: 0.1%
6 | COc1ccc(C2(c3ccc(OCCN(C)C)cc3)C(c3ccccc3)C2(Cl)Cl)cc1 (configuration not stated) | 42 | 33 | 53 | Activity [8]: -10%; Activity [9]: 6%
7 | Oc1ccc(C2(c3ccccc3)C(c3ccccc3)C2(Cl)Cl)cc1 (configuration not stated) | 12 | 23 | 25 | –
8 | COc1ccc(C2=C(Cl)C(c3ccc(OC)cc3)c3cc(OC)ccc32)cc1 (configuration not stated) | -6 | 27 | 28 | –
9 | COc1ccc(C2C(Cl)(Cl)C2(c2ccc(OC)cc2)c2ccc(OCc3ccccc3)cc2)cc1 (configuration not stated) | 49 | – | 2 | Activity [9]: 2%; Activity [10]: 15%
10 | COc1ccc(C2C(Cl)=C(c3ccc(O)cc3)c3ccc(OC)cc32)cc1 (configuration not stated) | 14 | 3 | 12 | –
11 | COc1ccc(C2(c3ccc(O)cc3)C(c3ccccc3)C2(Cl)Cl)cc1 (stereo in doubt; 6c) | 18 | 28 | 22 | –
12 | COc1ccc(C2C(Cl)(Cl)C2(c2ccc(O)cc2)c2ccc(OC)cc2)cc1 (configuration not stated) | 10 | 19 | 26 | –
13 | COc1ccc(C2(c3ccccc3)C(c3ccccc3)C2(Cl)Cl)cc1 (configuration not stated) | 49 | 22 | 33 | inhibition [5]: 6.1%
14 | ClC1(Cl)C(c2ccccc2)C1c1ccccc1 (configuration not stated) | – | – | – | Activity [11]: 58%; Activity [12]: 28%; Activity [13]: 42%
15 | COc1ccc(C2C(Cl)=C(c3ccc(OCc4ccccc4)cc3)c3ccc(OC)cc32)cc1 (configuration not stated) | 4 | 14 | 0 | –
16 | CN(C)CCOc1ccc(C2(c3ccccc3)C(c3ccccc3)C2(Cl)Cl)cc1 (configuration not stated) | 30 | 37 | 18 | inhibition [5]: 12.4%; Activity [8]: -6%; Activity [9]: 10%
